These results are taken from ChEMBL document CHEMBL2176902, “Identification of small-molecule enhancers of arginine methylation catalyzed by coactivator-associated arginine methyltransferase 1” (J Med Chem, 2012).

Activity calls are given as the source filed them. The rule behind the calls is not given here.

For assay [1], the target named is Protein arginine N-methyltransferase 1 (Homo sapiens) (UniProt Q99873). Nature of the assay: Inhibition of human recombinant GST-PRMT1 expressed Escherichia coli BL21 using Npl3p substrate as substrate and [3H]-SAM at 50 uM after 90 mins by scintillation counting. The method in brief: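 Human recombinant PRMT1 was incubated with Npl3p substrate and [³H]SAM (0.42 μM) in PBS pH 7.4 with compound at 50 μM for 90 min at 30 °C. Percent inhibition was determined.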
Chain of Protein arginine N-methyltransferase 1 (Homo sapiens) (Q99873 whole entry, looked up): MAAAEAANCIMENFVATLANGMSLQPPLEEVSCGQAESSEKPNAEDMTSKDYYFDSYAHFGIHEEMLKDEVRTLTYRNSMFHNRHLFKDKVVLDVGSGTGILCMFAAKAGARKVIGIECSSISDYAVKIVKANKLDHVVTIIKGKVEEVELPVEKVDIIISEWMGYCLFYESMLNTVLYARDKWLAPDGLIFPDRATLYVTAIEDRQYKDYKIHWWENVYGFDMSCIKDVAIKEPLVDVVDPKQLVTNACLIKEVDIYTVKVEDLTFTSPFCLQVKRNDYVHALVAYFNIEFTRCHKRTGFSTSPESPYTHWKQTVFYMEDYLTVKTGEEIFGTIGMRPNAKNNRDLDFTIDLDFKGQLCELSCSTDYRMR

Assay [2] deals with T1, Histone-arginine methyltransferase CARM1 (Homo sapiens) (UniProt Q86X55).
T1 sequence (whole entry): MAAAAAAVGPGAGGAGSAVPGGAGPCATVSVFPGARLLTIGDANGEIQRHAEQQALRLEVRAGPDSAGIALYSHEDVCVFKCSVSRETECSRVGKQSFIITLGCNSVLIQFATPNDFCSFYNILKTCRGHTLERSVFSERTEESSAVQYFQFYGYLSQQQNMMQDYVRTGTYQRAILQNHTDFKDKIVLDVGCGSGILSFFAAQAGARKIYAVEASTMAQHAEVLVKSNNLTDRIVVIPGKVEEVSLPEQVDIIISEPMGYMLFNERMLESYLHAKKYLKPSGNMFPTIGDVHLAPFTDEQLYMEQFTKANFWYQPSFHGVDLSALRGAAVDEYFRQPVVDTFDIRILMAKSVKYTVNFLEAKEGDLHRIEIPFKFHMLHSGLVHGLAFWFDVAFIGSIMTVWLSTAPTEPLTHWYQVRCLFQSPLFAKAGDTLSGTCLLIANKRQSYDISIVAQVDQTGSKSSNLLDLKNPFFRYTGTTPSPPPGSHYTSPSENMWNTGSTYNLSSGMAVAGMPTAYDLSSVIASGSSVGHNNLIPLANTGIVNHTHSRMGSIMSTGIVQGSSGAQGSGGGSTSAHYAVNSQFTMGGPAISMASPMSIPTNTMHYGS
Briefly: Activation of recombinant CARM1 using PABP1 as substrate and [3H]-SAM at 50 uM after 90 mins by scintillation counting. The method in brief:
(§1)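 Recombinant CARM1 (0.2 μg) was incubated with PABP1 substrate and [³H]SAM (0.42 μM) in PBS pH 7.4 for 90 min at 30 °C. Compound was tested at 50 μM, or at 3–100 μM for concentration series. Bands were Ponceau-stained, excised and counted by liquid scintillation. Activity is given as % of DMSO control; no-SAM reactions served as negative control; at least two experiments.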

The target of assay [3] is T1, Histone-arginine methyltransferase CARM1 (Homo sapiens). Nature of the assay: Activation of recombinant CARM1 using histone H3 as substrate and [3H]-SAM at 50 uM after 90 mins by scintillation counting. The method in brief: (§2)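 Recombinant CARM1 (0.2 μg) was incubated with histone H3 (1.1 μM) and [³H]SAM (0.42 μM) in PBS pH 7.4 with compound (50 μM) for 90 min at 30 °C. Methylation was measured by scintillation counting. Activity is expressed as % relative to DMSO, as the mean of at least two separate experiments.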

The target is the same in assay [4]. Briefly: Activation of recombinant CARM1 using histone H3 as substrate and [3H]-SAM after 90 mins by scintillation counting. The method in brief:
as §2

Assay [5] concerns the target T2, Histone-lysine N-methyltransferase SETD7 (Homo sapiens) (UniProt Q8WTS6).
T2 sequence (whole entry): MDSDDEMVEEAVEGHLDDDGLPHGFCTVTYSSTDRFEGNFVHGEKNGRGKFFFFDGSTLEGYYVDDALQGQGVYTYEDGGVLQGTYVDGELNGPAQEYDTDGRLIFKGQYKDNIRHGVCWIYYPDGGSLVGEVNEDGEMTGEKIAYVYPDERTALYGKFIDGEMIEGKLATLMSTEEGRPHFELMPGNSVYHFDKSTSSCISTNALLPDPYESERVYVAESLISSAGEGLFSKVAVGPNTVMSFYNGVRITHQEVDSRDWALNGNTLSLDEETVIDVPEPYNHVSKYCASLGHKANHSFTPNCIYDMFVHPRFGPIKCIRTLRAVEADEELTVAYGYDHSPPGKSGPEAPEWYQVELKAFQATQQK
Nature of the assay: Inhibition of recombinant SET7 using histone H3 as substrate at 50 uM and [3H]-SAM after 90 mins by scintillation counting.

Assay [6] concerns the target Protein arginine N-methyltransferase 6 (Homo sapiens) (UniProt Q96LA8). Briefly: Inhibition of recombinant PRMT6 using histone H3 as substrate at 50 uM and [3H]-SAM after 90 mins by scintillation counting.
Assay [7] addresses Protein arginine N-methyltransferase 3 (Homo sapiens) (UniProt O60678). Briefly: Inhibition of recombinant PRMT3 using glycine- and arginine-rich motif as substrate at 50 uM and [3H]-SAM after 90 mins by scintillation counting. The method in brief: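 Recombinant PRMT3 was incubated with GAR-motif substrate and [³H]SAM (0.42 μM) in PBS pH 7.4 with compound at 50 μM for 90 min at 30 °C.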

Assay [8] addresses T1, Histone-arginine methyltransferase CARM1 (Homo sapiens). Nature of the assay: Activation of recombinant CARM1 using PABP1 as substrate and [3H]-SAM after 90 mins by scintillation counting. The method, boiled down:
as §1

Assay [9] shares this target. Briefly: Activation of recombinant CARM1 expressed in HEK293 cells co-expressing 3XFLAG-tagged PABP1 assessed as arginine methylation of PABP1 at 50 uM after 24 hrs. The format is cell-based. The method, boiled down: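 Flp-In T-Rex HEK293 cells stably carrying Tet-inducible 3XFLAG-PABP1 were kept in DMEM/10% FBS with blasticidin and hygromycin. They were plated at 1 × 10⁵ cells/mL and the medium was changed after 12 h. Cells then got compound with or without tetracycline (1 μg/mL) for 24 h. RIPA lysates were immunoblotted with anti-methyl-PABP1 and anti-FLAG. Band densities were compared to DMSO control.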

Assay [10] shares this target. Nature of the assay: Inhibition of recombinant CARM1 using histone H3 as substrate at 50 uM and [3H]-SAM after 90 mins by scintillation counting. The method, boiled down: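 Recombinant CARM1 (0.2 μg) incubated with histone H3 substrate (0.5 μg; H3 1.1 μM) and [3H]SAM (0.42 μM) in PBS pH 7.4 with 50 μM compound, 90 min, 30 °C. Bands Ponceau-stained, excised, scintillation counted; activity expressed as percent of DMSO control. Means of at least two separate experiments, SD in percentage points.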

Chain of Protein arginine N-methyltransferase 6 (Homo sapiens) (Q96LA8 whole entry, looked up): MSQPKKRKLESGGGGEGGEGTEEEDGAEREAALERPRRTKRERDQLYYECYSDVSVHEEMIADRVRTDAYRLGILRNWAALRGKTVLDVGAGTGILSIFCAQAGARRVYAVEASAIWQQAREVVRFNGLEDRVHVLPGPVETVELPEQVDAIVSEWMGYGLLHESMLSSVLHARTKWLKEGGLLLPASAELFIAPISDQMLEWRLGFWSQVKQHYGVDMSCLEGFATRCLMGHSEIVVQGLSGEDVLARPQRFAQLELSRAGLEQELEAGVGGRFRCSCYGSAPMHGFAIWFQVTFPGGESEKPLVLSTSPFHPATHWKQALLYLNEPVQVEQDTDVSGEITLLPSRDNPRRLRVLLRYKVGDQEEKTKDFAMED
Chain of Protein arginine N-methyltransferase 3 (Homo sapiens) (O60678 2-531 limits assumed): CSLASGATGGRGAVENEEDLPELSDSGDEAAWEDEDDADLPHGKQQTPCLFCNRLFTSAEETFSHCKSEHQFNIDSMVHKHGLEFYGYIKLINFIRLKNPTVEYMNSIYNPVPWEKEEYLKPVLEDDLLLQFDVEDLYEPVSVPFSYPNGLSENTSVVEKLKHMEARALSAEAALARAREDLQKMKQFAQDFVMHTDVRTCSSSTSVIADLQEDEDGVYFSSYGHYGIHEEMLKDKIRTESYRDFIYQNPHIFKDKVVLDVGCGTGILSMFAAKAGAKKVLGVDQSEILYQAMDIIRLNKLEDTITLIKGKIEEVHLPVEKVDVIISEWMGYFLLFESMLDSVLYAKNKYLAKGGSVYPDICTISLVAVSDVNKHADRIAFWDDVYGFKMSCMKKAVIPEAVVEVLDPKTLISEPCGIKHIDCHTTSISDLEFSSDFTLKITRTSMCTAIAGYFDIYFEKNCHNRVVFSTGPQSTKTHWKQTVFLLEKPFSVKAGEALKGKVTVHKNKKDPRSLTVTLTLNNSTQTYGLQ

For `COC(=O)c1c[nH]c2ccc(NC(=O)CNC(=O)Nc3ccc(N(C)C)cc3)cc12`, in assay [1], the inhibition (in general, the relative decrease from the control value, in per cent) was “inactive”. Also, the Activity was found to be 7.6% in [2] and 125% in assay [3].

`COc1ccc(NC(=O)NCC(=O)Nc2ccc3[nH]c(C(=O)O)cc3c2)cc1`: in assay [1], the inhibition entry is “inactive”. Also, the Activity in assay [2] is 96.3%; in [3] it was 211%.

For the molecule `CCOC(=O)c1cc2cc(NC(=O)CNC(=O)Nc3ccc(N(C)C)cc3)ccc2[nH]1`, in assay [1], the inhibition entry is “inactive”. For the same molecule, the Activity in assay [2] turned out to be 70.6%; in assay [3] it was 102%.

`O=C(CNC(=O)Nc1ccc([N+](=O)[O-])cc1)Nc1ccc2[nH]c(C(=O)O)cc2c1`: in [1], the inhibition result was “inactive”. The Activity worked out at 85.3% in assay [2] and 142% in assay [3].

Turning to `COC(=O)c1c[nH]c2ccc(NC(=O)CNC(=O)Nc3ccc([N+](=O)[O-])cc3)cc12`, the inhibition entry in assay [1] was “inactive”. Moreover, the figures for the Activity in assay [2] and in [3] were 115% and 134%, respectively.

As to `Cc1ccc(NC(=O)NCC(=O)Nc2ccc3[nH]c(C(=O)O)cc3c2)cc1`, the inhibition entry in [1] was “inactive”. Also, the values for the Activity in assay [2] and in assay [3] were 149% and 111%, respectively.

On to `CCOC(=O)c1cc2cc(NC(=O)CNC(=O)Nc3ccc([N+](=O)[O-])cc3)ccc2[nH]1`, for which the inhibition result in assay [1] was “inactive”. In addition, the Activity in [2] is 299%; in assay [3] it was 176%; in assay [4], “Dose-dependent effect”; in assay [8], “Dose-dependent effect”. The inhibition in [5] came to 10.2%; in assay [6], 19.3%; in assay [7], 54.7%.

As to `COC(=O)c1c[nH]c2ccc(NC(=O)CNC(=O)Nc3ccc(C)cc3)cc12`, the inhibition entry in assay [1] is “inactive”. In addition, the Activity in [2] turned out to be 4.7%; in [3] it was 39.7%.

For `O=C(CNC(=O)Nc1ccccc1)Nc1ccc2[nH]c(C(=O)O)cc2c1`, the inhibition result in assay [1] is “inactive”. Further, the Activity stood at 172% in assay [2] and 167% in [3].

On to `COc1ccc(NC(=O)NCC(=O)Nc2ccc3[nH]cc(C(=O)O)c3c2)cc1`, for which the inhibition entry in [1] is “inactive”.

Take `CN(C)c1ccc(NC(=O)NCC(=O)Nc2ccc3[nH]cc(C(=O)O)c3c2)cc1`: the inhibition entry in assay [1] is “inactive”.

Turning to `CCOC(=O)c1cc2cc(NC(=O)CNC(=O)Nc3ccc(C#N)cc3)ccc2[nH]1`, in assay [9], the outcome was Active. In addition, the inhibition entry in [1] was “inactive”. Moreover, the Activity was determined as 358% in assay [2] and 115% in assay [3].

As to `CCOC(=O)c1cc2cc(NC(=O)CNC(=O)Nc3ccc(OC)cc3)ccc2[nH]1`, the inhibition result in [1] was “inactive”. Moreover, the figures for the Activity in [2] and in assay [3] were 74.7% and 183%, respectively.

For `O=C(CNC(=O)Nc1ccc([N+](=O)[O-])cc1)Nc1ccc2[nH]cc(C(=O)O)c2c1`, the inhibition entry in assay [1] was “inactive”.

With `CCOC(=O)c1cc2cc(NC(=O)CNC(=O)Nc3ccc(C)cc3)ccc2[nH]1`, the result in [9] was Active. The inhibition result in assay [1] was “inactive”. Further, the Activity in [2] stood at 382%; in [3], 127%.

As to `O=C(CNC(=O)Nc1ccccc1)Nc1ccc2[nH]cc(C(=O)O)c2c1`, in assay [1], the inhibition entry was “inactive”.

On to `N#Cc1ccc(NC(=O)NCC(=O)Nc2ccc3[nH]cc(C(=O)O)c3c2)cc1`, for which, in assay [1], the inhibition result was “inactive”.

Regarding `CN(C)c1ccc(NC(=O)NCC(=O)Nc2ccc3[nH]c(C(=O)O)cc3c2)cc1`, the inhibition result in [1] is “inactive”. For the same molecule, the Activity in assay [2] amounted to 135%; in assay [3], 48.3%.

As for `Cc1ccc(NC(=O)NCC(=O)Nc2ccc3[nH]cc(C(=O)O)c3c2)cc1`, the inhibition entry in [1] is “inactive”.

Consider `COC(=O)c1c[nH]c2ccc(NC(=O)CNC(=O)Nc3ccccc3)cc12`, for which the inhibition entry in assay [1] is “inactive”. Further, the Activity in assay [2] is 26.5%; in assay [3], 74.7%.

For `O=C(Nc1ccc2cc(C(=O)O)cc(O)c2c1)Nc1ccc2cc(C(=O)O)cc(O)c2c1`, the Activity in assay [3] was found to be 83.1%.

`N#Cc1ccc(NC(=O)NCC(=O)Nc2ccc3[nH]c(C(=O)O)cc3c2)cc1`: the inhibition entry in assay [1] was “inactive”. Also, the Activity came to 81.2% in assay [2] and 143% in [3].

With `CCOC(=O)c1cc2cc(NC(=O)CNC(=O)Nc3ccccc3)ccc2[nH]1`, the inhibition result in assay [1] is “inactive”. Also, the Activity is 10.5% in [2] and 134% in [3].

With `COC(=O)c1c[nH]c2ccc(NC(=O)CNC(=O)Nc3ccc(C#N)cc3)cc12`, the inhibition result in assay [1] was “inactive”. In addition, the values for the Activity in [2] and in assay [3] were 38.8% and 135%, respectively.

As for `COC(=O)c1c[nH]c2ccc(NC(=O)CNC(=O)Nc3ccc(OC)cc3)cc12`, in [1], the inhibition result is “inactive”. For the same molecule, the Activity in assay [2] was 28.2%; in assay [3], 62.7%.

On to `O=C(Nc1ccc2c(O)cc(S(=O)(=O)O)cc2c1)Nc1ccc2c(O)cc(S(=O)(=O)O)cc2c1`, for which the Activity in assay [3] was determined as 74%. The inhibition in [5] is 34.3%; in assay [6] it was 40.7%; in assay [10], 74.8%; in assay [7], 101%.
